Shown are actives, neighbours in structure and some others; about 2.4% of the full set was active somewhere.
HTR5A inv ag = HTR5A inverse agonists in luminescence cell assay, primary screen, counter-screen for OPRM1-OPRD1 heterodimer inverse agonist project, full-deck HTS; 0.083% of 340,000 active; HTR5A cell line, inverse agonism; inhibition, % at 9.3 µM; 5-hydroxytryptamine receptor 5A (Homo sapiens), P47898; AID 504634, 2011; in the data active = inhibition mostly above about 23%, no sharp cut-off; inactive = mostly below about 18%
Target sequence (P47898 whole entry, looked up): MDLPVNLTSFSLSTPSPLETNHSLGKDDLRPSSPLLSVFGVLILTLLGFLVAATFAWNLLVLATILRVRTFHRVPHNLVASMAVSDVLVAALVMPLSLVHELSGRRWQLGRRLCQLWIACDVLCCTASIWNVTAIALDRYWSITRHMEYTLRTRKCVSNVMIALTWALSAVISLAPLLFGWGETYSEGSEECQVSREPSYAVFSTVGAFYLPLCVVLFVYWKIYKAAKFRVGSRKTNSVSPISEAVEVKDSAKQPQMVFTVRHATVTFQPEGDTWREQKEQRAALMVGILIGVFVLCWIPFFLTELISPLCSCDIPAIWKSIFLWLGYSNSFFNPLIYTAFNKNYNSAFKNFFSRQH
MC4R antagonist = MC4R antagonists of cAMP signaling, primary screen, cell-based, TR-FRET, antagonist arm of biased-ligand search. MC4R-expressing cells, MTII-stimulated cAMP, LANCE TR-FRET. Melanocortin receptor 4 (Homo sapiens), P32245. 0.48% of 360,000 active. inhibition, % at 6.5 µM. AID 540295, 2011;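 active = inhibition above its plate's cutoff, the mean of tested wells on that plate plus 3 SD, cut at about 29% in these data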
Target sequence (P32245 whole entry, looked up): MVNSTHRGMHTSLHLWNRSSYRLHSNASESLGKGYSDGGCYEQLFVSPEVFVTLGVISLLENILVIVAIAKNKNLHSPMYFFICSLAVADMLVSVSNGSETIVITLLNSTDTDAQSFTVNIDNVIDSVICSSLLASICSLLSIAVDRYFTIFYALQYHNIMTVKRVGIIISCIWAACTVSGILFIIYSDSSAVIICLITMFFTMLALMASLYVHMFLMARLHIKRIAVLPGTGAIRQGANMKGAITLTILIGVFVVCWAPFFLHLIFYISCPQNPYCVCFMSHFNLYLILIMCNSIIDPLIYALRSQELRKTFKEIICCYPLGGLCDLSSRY
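material = U2OS cells stably expressing human melanocortin 4 receptor (MC4R) | also added = Melanotan II challenge | dosing = single nominal compound dose of 6.5 µM | detection = TR-FRET with Eu-cAMP and labeled anti-cAMP, 671 nm | replication = singlicate | timing = compound 30 min, challenge 1 h, detection 1 h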
HTR5A ag = HTR5A agonists in luminescence cell assay, primary screen, counter-screen for OPRM1-OPRD1 heterodimer agonist project, full-deck HTS; 5-hydroxytryptamine receptor 5A (Homo sapiens), P47898; cell-based; activation, % at 9.3 µM; 0.61% of 340,000 active; AID 504692, 2011; in the data active = activation mostly above about 9.5%, no sharp cut-off; inactive = mostly below about 7.6%
OPRM1-OPRD1 inv = inverse agonists of MOR-DOR heterodimerization, primary screen, cell-based, luminescence. AID 504357, 2011. inhibition, % at 9.3 µM. Mu-type opioid receptor (Homo sapiens) + Delta-type opioid receptor (Homo sapiens), …. cell-based MOR-DOR heterodimer luminescence, inverse agonism. 0.21% of 340,000 active; in the data active = inhibition above about 22%, passing the limit was not always enough
MC4R ag barr = MC4R agonists recruiting beta-arrestin, primary screen, cell-based, luminescence, agonist arm of biased-ligand search; AID 540308, 2011; 0.98% of 360,000 active; activation, % at 8.9 µM; U2OS MC4R beta-arrestin complementation; percent of melanotan II response, DMSO zero; Melanocortin receptor 4 (Homo sapiens), P32245;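 active = activation above a per-plate cutoff, the mean activation of sample wells on that plate plus 3 SD, cut at about 8% in these data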
OPRM1-OPRD1 ag = agonists of OPRM1-OPRD1 heterodimerization, primary screen, cell-based, luminescence | cells | activation, % at 9.3 µM | 0.3% of 340,000 active; in the data active = activation above about 18%
Each line names hits and unclear results; the compound was inactive in the other large screens.

O=C(c1ccc2c(c1)OCO2)C1CCCN(Cc2ccccc2OC(F)F)C1 (stereo not drawn)	HTR5A ag 13
CCCNC(=O)C1(C)CCN(Cc2cc3ccccc3o2)C1 (stereo not drawn)	none (no result: HTR5A inv ag, HTR5A ag, OPRM1-OPRD1 inv, OPRM1-OPRD1 ag)
Cc1ccc2c(c1)c1c(n2CC(O)CNC2CCCCC2)CCCC1 (stereo not drawn)	MC4R ag barr 9.0
CN(CCNC(=O)C1CCN(c2ncnc3c2nc2n3CCCCC2)CC1)Cc1ccccc1	HTR5A ag 11
CCC(CC)C(=O)c1c[nH]c(C(=O)NCc2cccs2)c1	none
CN1C(=O)NC(c2cccc([N+](=O)[O-])c2)C2=C1CCCC2=O (stereo not drawn)	none
CCO[C@@H]1OC(C(=O)NCc2ccccc2)=C[C@H](c2ccc3c(c2)OCO3)[C@H]1CCCO	none
Cc1cccc(C)c1NC(=O)CNC(=O)CCC(=O)c1cccs1	none
CS(=O)(=O)c1ccc(C(=O)OCc2nnc(-c3ccc(Cl)cc3)o2)cc1[N+](=O)[O-]	HTR5A ag 10
O=C(O)c1ccc(N/N=C/c2ccc(-c3ccccc3)cc2)cc1	HTR5A ag 13
CCOc1cc(C(c2c(C)[nH][nH]c2=O)c2c(C)[nH][nH]c2=O)ccc1OCc1ccc([N+](=O)[O-])cc1	HTR5A ag 11
Cc1ccc(NC(=O)COc2cccc(C)c2C)cc1S(=O)(=O)N1CCCCCC1	HTR5A ag 11
Cc1cccc(OCCCC(=O)Nc2nc3ccccc3[nH]2)c1	HTR5A ag 10
CS(=O)(=O)N1CCC(C(=O)Nc2cccc(Cl)c2Cl)CC1	none
Cc1ccc(NS(=O)(=O)c2ccc(OCC(N)=O)cc2)cc1	none
CCOC(=O)C1(Cc2cccc(OC)c2)CCN(C/C=C/c2ccc(OC)cc2)CC1	none
Cc1cccnc1C(NC(=O)C1CCN(CCCc2ccccc2)CC1)c1ccc(F)cc1 (stereo not drawn)	none (no result: HTR5A inv ag, HTR5A ag, OPRM1-OPRD1 inv, OPRM1-OPRD1 ag)
Cn1c(-c2c(N)n(C3CCCC3)c3nc4ccccc4nc23)nc2ccccc21	none
COc1cc2[nH]c3c(N4CCN(c5ccc(Cl)cc5)CC4)ncnc3c2cc1OC	MC4R ag barr 11.7
COc1ccccc1NS(=O)(=O)c1ccc(OC)c(OC)c1	HTR5A ag 10
CCCCNC(=O)Nc1nnc(C(C)(C)C)s1	none
c1ccc(N2CCN(c3ncnc4c3oc3ccccc34)CC2)cc1	HTR5A ag 14
CCOc1cc(C)c(S(=O)(=O)Nc2ccc(Cl)cn2)cc1C	HTR5A ag 14
CCN(CC)CCN(C(=O)Cn1nnc(-c2ccc(C)o2)n1)C(C(=O)NC1CCCC1)c1ccc(F)cc1 (stereo not drawn)	none
CC(OC(=O)Cn1cc(C(F)(F)F)ccc1=O)C(=O)NC(C)c1ccc(Cl)cc1Cl (stereo not drawn)	none
CCC(C)C(NS(=O)(=O)c1ccc(C)cc1)C(=O)N1CCOCCOCCOCC1 (stereo not drawn)	none
CCc1nnc(SCC(=O)NC2CCCCC2)nc1CC	none
COc1cc(/C=C2/C(=N)N3C=CSC3=NC2=O)ccc1OCCCOc1cc(C)ccc1C	MC4R ag barr 31
CC(=O)Nc1ccc(NC(=O)C(C)OC(=O)CCC2CCCCC2)cc1 (stereo not drawn)	none
Cc1ccc(-n2nc3c(N4CCC(C(=O)NCCc5ccccc5C)CC4)nnc(C)c3c2C)cc1	MC4R ag barr 16
O=C(CSc1ncn[nH]1)Nc1ccc(Cl)c(Cl)c1	HTR5A ag 8.7
O=C(N/C(=C/c1ccccc1Cl)C(=O)N1CCCC1)c1ccccc1	HTR5A ag 14
Cc1cc(C)nc(N2CCCC(C(=O)NCc3cccc(C(F)(F)F)c3)C2)n1 (stereo not drawn)	HTR5A ag 12
COc1ccc(C(=O)CCC(=O)NCCc2ccccc2F)cc1	none
CCOC(=O)c1c(C)[nH]c(C(=O)CSc2ccccc2)c1C	MC4R ag barr 8.4
O=C(Nc1ccc(Cl)cc1)/C(=C/c1cccc(O)c1)c1nc2ccccc2s1	HTR5A ag 11
O=C1CCCN1CCCNc1nc(NCc2cccs2)nc2ccsc12	none (no result: HTR5A inv ag, HTR5A ag, OPRM1-OPRD1 inv, OPRM1-OPRD1 ag)
O=[N+]([O-])c1ccc(C(O)C[n+]2ccccc2)cc1 (stereo not drawn)	none
CC(=O)Nc1ccc(N2C(=O)CSC2c2cccc([N+](=O)[O-])c2)cc1 (stereo not drawn)	none
COc1cccc(-c2sc3ccc(OC)cc3c2-c2ccc(OCCN(C)C)cc2)c1	MC4R ag barr 10
CCOc1ccc(-n2c(N)c(-c3nc4ccccc4[nH]3)sc2=S)cc1	MC4R ag barr 8.8
CCc1ccc(N(CC(=O)NCc2ccc(F)cc2)C(=O)c2csnn2)cc1	HTR5A ag 9.4
CC(=O)Nc1ccc(S(=O)(=O)N2CCC(C(=O)NCCC(=O)Nc3nccs3)CC2)cc1	none
Cc1cccc(OCc2nnc(SCC(=O)Nc3ccc(C)c(Cl)c3)o2)c1	MC4R ag barr 27
CCC(=O)NC(=S)Nc1ccc(NC(=O)COc2ccc(Cl)cc2Cl)cc1	MC4R ag barr 18
O=C(Cn1cccc1C(=O)c1ccccc1)NCc1cccc(Cl)c1	none
Cn1nnc2cc(NC(=O)Nc3ccccc3F)ccc21	none (no result: HTR5A inv ag, HTR5A ag, OPRM1-OPRD1 inv, OPRM1-OPRD1 ag)
Cc1ccc(Cn2cc(SCC(=O)Nc3nccs3)c3ccccc32)cc1	none
CCCOc1ccc(/C=C/C(=O)Nc2ccc([N+](=O)[O-])cc2C)cc1OC	MC4R ag barr 12
CC(=O)c1ccc(C(=O)N2CCC(CO)(Cc3cccc(C(F)(F)F)c3)CC2)cc1	none
CCOc1cc(N2CCOCC2)c(OCC)cc1NC(=O)COC(=O)COc1cc(C)cc(C)c1	none
COc1cccc(OCC(=O)N2CCCc3ccccc32)c1	HTR5A ag 10
COc1ccc(S(=O)(=O)Nc2ccc(N3CCOCC3)cc2)cc1	none
O=S(=O)(c1ccc(-c2nnc(SCc3nnc(-c4ccccc4)o3)o2)cc1)N1CCCC1	none
Cc1cccc(Cn2cc(SCC(=O)Nc3nccs3)c3ccccc32)c1	MC4R ag barr 8.7
O=C(Nc1ccc(Cl)cc1)c1cc2c(cc1O)[nH]c1ccccc12	HTR5A ag 14
Cc1ccc(C)c(NS(=O)(=O)c2ccc3c(c2)Cc2cc(S(=O)(=O)Nc4cc(C)ccc4C)ccc2-3)c1	MC4R ag barr 8.8
O=C(Nc1ccccc1Br)c1c(F)cccc1Cl	none
COc1cccc(CNC(=O)C2CCN(c3nnc(N4CCCC4=O)s3)CC2)c1	HTR5A ag 13
Cc1ccc(NC(=O)c2sc(N)nc2-c2ccc([N+](=O)[O-])cc2)c(C)c1	none

High-throughput results as filed in PubChem.
